# Most compounds without a hit are left out; they make up all but 1.7% or so of the library.
# CAL PDZ FP-1: inhibitors of human CAL PDZ peptide binding; 330,000 tested, 0.02% active; purified CAL PDZ, TMR-peptide fluorescence polarization, 1 h; inhibition, % at 20 µM;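 active = highest replicate inhibition of at least 40%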;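 also: plate controls were DMSO neutral control wells for no effect and unlabeled competitor peptide control wells for full effect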
#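 Test system: tagged CAL PDZ domain / Buffer or medium: sodium phosphate/NaCl buffer pH 7.4 with TCEP, IgG, Thesit / Reagent: TMR-labelled reporter peptide T*-PRC34 bound in PDZ groove / Compound dosing: single point, 20 µM / Schedule: 1 h incubation at room temperature before polarization reading / Technique: fluorescence polarization (mP) / Benchmarks: unlabelled peptide, DMSO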
# ARNT TACC3 PPI: disruptors of human ARNT/TACC3 interaction; Q9Y6A5; AlphaScreen His-ARNT PAS-B/GST-TACC3 binding, luminescence; TACC3 fragment carries E629A point mutation; inhibition, % at 9.99 µM; 390,000 tested, 0.66% active; AID 623870;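 active = mean inhibition of replicates at least 50% and at least half of replicates each reaching 50%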;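 also: 0% = complete ARNT plus TACC3 wells and 100% = ARNT alone without TACC3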
# Rce1 inhib: inhibitors of yeast Ras-converting enzyme; yeast membranes, quenched prenylated peptide cleavage fluorescence; calls only; 290,000 tested, 0.27% active; AID 2563;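 active = fall in fluorescence gain of 50% or more versus controls, with final raw signal at or below 3038400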;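 also: plate controls were neutral control wells for no effect and wells lacking membranes for full effect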
# Target sequence (Q03530 whole entry, looked up): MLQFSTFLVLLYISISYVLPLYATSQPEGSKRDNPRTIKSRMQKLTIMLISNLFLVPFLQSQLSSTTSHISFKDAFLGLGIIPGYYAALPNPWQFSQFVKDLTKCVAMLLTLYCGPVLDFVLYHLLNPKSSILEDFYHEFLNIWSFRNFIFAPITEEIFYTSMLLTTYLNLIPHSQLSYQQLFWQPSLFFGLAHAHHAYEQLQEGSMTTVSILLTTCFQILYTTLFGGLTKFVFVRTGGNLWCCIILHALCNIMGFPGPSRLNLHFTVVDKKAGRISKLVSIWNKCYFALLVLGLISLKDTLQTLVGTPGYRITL
# CAL PDZ FP-2: CAL PDZ (human) peptide binding inhibition; Q9HD26; purified CAL PDZ, TMR-peptide fluorescence polarization, 1 h; inhibition, % at 24.9 µM; 300,000 tested, 0.92% active; AID 602252;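 active = mean inhibition of at least 30% with at least half of replicates also reaching 30%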;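 also: 0% = DMSO neutral control and 100% = excess unlabeled competitor peptide PRC23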
# AI-2 QS mod: modulates the Vibrio harveyi AI-2 quorum sensing system | activity change, % at 7.5 µM | 300,000 tested, 0.4% active | Vibrio harveyi JMH597 AI-2 luminescence/OD600 ratio, 9 h; hits give low values; strain lacks LuxN and CqsS sensors; 0 = neutral-control median; in the data active = activity change below about -75%, passing the limit was not always enough;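 also: luminescence divided by OD600 gain over 9 h not by final OD600 alone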
# ARNT Alpha ctr: counter-screen for ARNT/TACC3 inhibitors: AlphaScreen artifacts. 1,200 tested, 50% active. shares compounds with ARNT TACC3 PPI. AC50, µM (highest dose often 68 µM), inactives show at the top dose activity change, negative = signal decrease. His-ARNT PASB-GST AlphaScreen artifact counter-screen, luminescence. AID 651705;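 active = every separate test run was called active for a drop in luminescence, with AC50 within twice the top valid dose, actives reach about 71 µM in these data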
# Starred values were filed as active, the others as inactive; i = inactive; x = not tested or not shown; + = active, no number; [ ] = another dose, or the depositor's remark.
SMILES,CAL PDZ FP-1,ARNT TACC3 PPI,Rce1 inhib,CAL PDZ FP-2,AI-2 QS mod,ARNT Alpha ctr
CCCCCNC(=O)C1CCC(Cn2c(=S)[nH]c3ccccc3c2=O)CC1 (centres undefined),-1,26,i,14,34,x
CCN(CC)CCN(C(=O)/C=C/c1cccs1)c1nc2ccc(OC)cc2s1,-1,2,x,-3,x,x
O=C(/C=C/c1ccc(O)c([N+](=O)[O-])c1)c1ccc2ccccc2c1,2,0,i,-6,26,x
C[C@H](NC(=O)c1ccco1)C(=O)Nc1nnc(SCc2ccccc2)s1,-1,-12,x,-4,x,x
O=C(CSc1nnc(CNC(=O)c2ccccc2F)o1)Nc1cccc(C(F)(F)F)c1,-2,-1,i,-1,35,x
Nc1ccc2nn(-c3ccc(F)cc3)nc2c1,10,17*,i,-6,18,-25%
Cc1ccc(S(=O)(=O)c2cnc(-c3ccccc3)nc2N2CCCCC2)cc1,0,4,i,x,17,x
C[C@@H]1CN([C@@H](C)CO)C(=O)CCCn2cc(nn2)CO[C@@H]1CN(C)C(=O)NC1CCCCC1,x,-3,x,x,x,x
CC1=C(SCc2ccccc2)C(=O)c2ccccc2C1=O,2,24*,x,0,x,55µM*
Cc1ccc(-n2nnnc2SCC(=O)Nc2cccc(NC(=O)c3ccco3)c2)cc1C,-3,7,i,-2,33,x
O=C(Nc1cccc(S(=O)(=O)N2CCCCC2)c1)[C@@H]1CCCN1S(=O)(=O)c1ccccc1C(F)(F)F,-3,1,x,1,x,x
Cn1c(-c2ccc(Cl)cc2)cnc1N,-2,58*,i,-5,43,58µM*
Oc1cc(NCCN2CCOCC2)cc2cccnc12,1,59*,x,0,x,11µM*
O=C(NCCCO)c1cc(-c2ccccc2)on1,x,x,x,x,x,-2%[38 µM]
CC(C)(C)c1ccc(-c2nc(NCc3cccnc3)c3ccccc3n2)cc1,-3,-5,i,-2,22,x
O=C(NC1Cc2ccccc2C1)c1cc(-c2ccccc2)on1,x,x,x,x,x,1%[38 µM]
OCC1CCN(c2nc(-c3ccccn3)nnc2-c2ccccc2)CC1,x,x,x,x,x,2.8µM*
CCCOc1ccc(/C=N/Nc2cc(N3CCOCC3)ncn2)c(O)c1,1,58*,i,-5,18,-27%
O=C(N[C@@H]1CC[C@@H](CCn2cc(-c3ccccn3)nn2)O[C@H]1CO)c1ccccc1,x,74*,x,x,x,41µM*
COc1ccccc1C(=O)Nc1ccccc1N1CCCCC1,0,14*,i,7,23,5%
Cc1ccc(C(=O)Nc2c(N)nc(SCC(=O)NCC3CCCO3)[nH]c2=O)cc1 (centres undefined),-1,-4,i,-2,21,x
Cc1ccc(C)c(NC(=O)CSc2n[nH]c(-c3ccccn3)n2)c1,0,77*,i,x,16,10µM*
COc1ccc(O)c(/C=N/NS(=O)(=O)c2ccc(C)cc2)c1,x,2,i,-4,20,x
O=C(Nc1nnc(-c2ccco2)o1)c1ccc(Cl)s1,-2,43,i,-3,11,x
O=C(NCC1CCCCC1)c1cc(-c2ccccc2)on1,x,x,x,x,x,4%[38 µM]
SMILES,CAL PDZ FP-1,ARNT TACC3 PPI,Rce1 inhib,CAL PDZ FP-2,AI-2 QS mod,ARNT Alpha ctr
CN1CCc2c(sc3c2C(=O)NC(c2ccccn2)N3)C1 (centres undefined),0,+,i,-1,11,68µM*
O=C(NCc1ccccc1Cl)c1cc2ccccc2oc1=O,-1,-2,i,-1,-9,x
O=C(COC(=O)c1cc(-c2ccco2)nc2ccccc12)NCc1ccccc1,x,-7,i,-4,2,x
COc1cc(NC(=O)CSc2ccc(-c3ccccn3)nn2)cc(OC)c1,-5,59*,i,-1,3,11µM*
C[C@H]1CN([C@@H](C)CO)C(=O)Cc2cc(NC(=O)Nc3cccc4ccccc34)ccc2O[C@@H]1CN(C)Cc1ccc(Oc2ccccc2)cc1,x,61*,x,x,x,34µM*
O=C1C2C3C=CC(C3)C2C(=O)N1c1ccc2ccccc2c1 (centres undefined),-1,-9,i,-3,12,x
Cc1ccc(NC2(c3nnnn3-c3c(C)cccc3C)CCCCC2)cc1,-3,x,i,0,11,x

# High-throughput results (PubChem)
